Measured values reported in ChEMBL document CHEMBL4665761, “Optimizing the Benefit/Risk of Acetyl-CoA Carboxylase Inhibitors through Liver Targeting” (J Med Chem, 2020).
In brackets after ≈: the same amount, converted by molar mass.

Key:
[1] = Oral bioavailability in Wistar-Hannover rat plasma at 4 mg/kg and measured up to 24 hrs by LC/MS-MS analysis; assay type: ADME, organism-based
How it was run: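 Plasma concentration–time data, n = 2, averaged. Cmax and Tmax read directly from the data. AUC0–24 by the linear trapezoidal rule. F calculated as dose-normalized AUC PO/IV.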

[2] = Drug uptake in Wistar-Hannover rat liver at 30 mg/kg, po after 6 hrs by LC/MS-MS analysis; assay type: ADME, organism-based; conditions: read-out: Drug uptake
How it was run: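 Male Wistar-Hannover rats, n = 2 or 3, given an oral suspension in 0.5% methyl cellulose with 0.1% Tween 80; one compound was dosed as the HCl salt. Total plasma and liver concentrations were measured 6 h post-dose. Kp = liver/plasma total concentration. Kpu,u uses fu values from equilibrium dialysis.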

[3] = Inhibition of DNL in Sprague-Dawley rat assessed as reduction in DNL level in bone marrow at 300 mg/kg, po pretreated with 1 hr followed by [14C]-acetate treatment and measured after 1 hr relative to control; assay type: functional; conditions: time 2 hrs
How it was run: (§1)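 Sprague-Dawley rats given single oral doses of 0.03–300 mg/kg in 0.5% methyl cellulose vehicle, n = 16 per dose. Read-out is incorporation of 14C-acetate into lipids in liver, bone marrow and lung, measured at 2 h post-dose relative to vehicle. Data are mean ± SEM. EC50 is reported with a 95% confidence interval.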

[4] = target: P-glycoprotein 1 (Homo sapiens); test: Inhibition of human ABCB1 expressed in MDCK2-LE cells in presence of […]
[5] = Fraction unbound in human plasma by equilibrium dialysis method; assay type: ADME, cell-free
[6] = Thermodynamic solubility of the compound at pH 1.2 after 24 hrs; assay type: physicochemical; conditions: buffer, read-out: Therm_solubility
[7] = Clearance in cynomolgus monkey plasma at 1 mg/kg, iv and measured up to 72 hrs by LC/MS-MS analysis; assay type: ADME, organism-based, Macaca fascicularis
How it was run: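 Cynomolgus monkeys dosed 1 mg/kg IV as the tris salt in 2% N-methylpyrrolidone/98% sulfobutylether-β-cyclodextrin (12.5%) in 50 mM TRIS, pH 8.0, or PO as the tris salt. Plasma was analysed by LC-MS/MS, n = 2. CL = IV dose/AUC; Vss = dose/(AUC × elimination rate constant); Cmax taken from observed data.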

[8] = Genotoxicity in Salmonella typhimurium TA98 by Ames test; assay type: toxicity; conditions: salmonella enterica subsp. enterica serovar typhimurium
How it was run: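 Ames test in Salmonella strains TA98, TA100, TA1535 and TA1537, run with and without aroclor-induced rat liver S9 plus NADPH.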

[9] = AUC (0 to 24 hrs) in cynomolgus monkey plasma at 1 mg/kg, iv and measured up to 72 hrs by LC/MS-MS analysis; assay type: ADME, organism-based, Macaca fascicularis; parameters: route intravenous, dose 1 mg/kg, time <=72
How it was run: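 Cynomolgus monkeys received an IV solution of the tris salt in 2% N-methylpyrrolidone and 98% sulfobutylether-β-cyclodextrin (12.5%) in 50 mM TRIS buffer, pH 8.0. AUC0–24 came from plasma concentration–time data by the linear trapezoidal rule, averaged for n = 2.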

[10] = Toxicity in cynomolgus monkey assessed as reduction in platelet count at >= 30 mg/kg, po after 14 days; assay type: organism-based, Macaca fascicularis; conditions: in vivo
[11] = target: Voltage-gated inwardly rectifying potassium channel KCNH2 (Homo sapiens, UniProt Q12809); test: Inhibition of human ERG at 100 uM
Acetyl-CoA carboxylase 1 [12] = target: Acetyl-CoA carboxylase 1 (Homo sapiens, UniProt Q13085); test: Uncompetitive inhibition of human ACC1 incubated for 15 mins in presence of ATP by Line weaver-Burk plot analysis
How it was run: (§2)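 Radioenzymatic assay with purified ACC isozymes, measuring [14C]-bicarbonate incorporation into [14C]-malonyl-CoA. Mode of inhibition taken from substrate concentration-dependence experiments varying ATP or carbonate. IC50 dose-response run at saturating ATP.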

[13] = Inhibition of DNL in Sprague-Dawley rat assessed as reduction in DNL level in liver at 300 mg/kg, po pretreated with one hr followed by [14C]-acetate treatment and measured after 1 hr relative to control; assay type: functional; how it was run: as §1
Acetyl-CoA carboxylase 1 [14] = target: Acetyl-CoA carboxylase 1 (Rattus norvegicus, UniProt P11497); test: Inhibition of rat ACC1 using acetyl-CoA as substrate incubated for 20 mins in presence of [14C]O3 by liquid scintillation counting method; how it was run: as §2
CHO = test: Genotoxicity in CHO cells in presence of (aroclor-induced rat liver S9 fraction/NADPH by micronucleus test; assay type: toxicity, cell-based, Cricetulus griseus; conditions: chinese hamster
How it was run: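 In vitro micronucleus assay in Chinese hamster ovary or TK6 cells, run with and without metabolic activation by aroclor-induced rat liver S9 fraction plus NADPH.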

Rattus norvegicus [15] = test: Effect on triglyceride accumulation in Sprague-Dawley rat high fat dietary model at 1 mg/kg, po assessed as reduction in triglyceride level after 42 days by XPT clinical analyzer; assay type: functional; parameters: scale not given: the % may be the effect or the level left; conditions: time 42 day
How it was run: (§3)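 High-fat-diet-fed Sprague-Dawley rats dosed orally for 42 days, with chow-fed and vehicle controls, n = 10 per group. Read-out is hepatic triglyceride, reported as mean ± SEM.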

[16] = Inhibition of DNL in Sprague-Dawley rat assessed as reduction in DNL level in lung at 300 mg/kg, po pretreated with 1 hr followed by [14C]-acetate treatment and measured after 1 hr relative to control; assay type: functional; conditions: time 2 hrs; how it was run: as §1
[17] = Drug excretion in Wistar-Hannover rat urine at 1 mg/kg, iv and measured up to 24 hrs by LC/MS-MS analysis; assay type: ADME, organism-based; conditions: read-out: Drug excretion
[18] = Ratio of drug uptake in Wistar-Hannover rat liver to plasma at 10 mg/kg, po after 6 hrs by LC/MS-MS analysis; assay type: ADME, organism-based; conditions: liver and plasma
How it was run: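 Male Wistar-Hannover rats (n = 2 or 3) dosed orally as a suspension in 0.5% methyl cellulose with 0.1% Tween 80. Plasma and liver sampled 6 h post-dose. Kp is total liver/plasma; Kpu,u uses unbound fractions from equilibrium dialysis of plasma and liver.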

[19] = target: UDP-glucuronosyltransferase 2B7 (Homo sapiens, UniProt P16662); test: Inhibition of UGT2B7 in human liver microsomes incubated for 60 mins in presence of UDPGA by LC-MS/MS analysis; assay type: ADME
[20] = target: Solute carrier family 22 member 6 (Homo sapiens, UniProt Q4U2R8); test: Inhibition of human SLC22A6 expressed in HEK293 cells in presence of para-aminohippuric acid/metformin; assay type: cell-based
[21] = Drug uptake in human hepatocytes assessed as active uptake intrinsic clearance at 1 uM up to 15 mins by LC-MS/MS analysis; assay type: ADME, cell-based, Hepatocyte; conditions: 0.25 h
Rattus norvegicus [22] = test: Effect on triglyceride accumulation in Sprague-Dawley rat high fat dietary model at 3 mg/kg, po assessed as reduction in triglyceride level after 42 days by XPT clinical analyzer; assay type: functional; parameters: scale not given: the % may be the effect or the level left; conditions: time 42 day; how it was run: as §3
Cytochrome P450 3A4 = Cytochrome P450 3A4 (Homo sapiens, UniProt P08684); test: Activation of CYP3A4 in human hepatocytes at 0.5 to 200 uM; assay type: ADME, cell-based, Hepatocyte; conditions: dose 0.5-200 µM
How it was run: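 Individual human hepatocyte lots treated at 0.5–200 µM. Read-out is CYP3A4 enzyme activity.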

[23] = Thermodynamic solubility of the compound at pH 6.5 after 24 hrs; assay type: physicochemical; conditions: buffer, read-out: Therm_solubility

Sequence of Cytochrome P450 3A4 (P08684 whole entry): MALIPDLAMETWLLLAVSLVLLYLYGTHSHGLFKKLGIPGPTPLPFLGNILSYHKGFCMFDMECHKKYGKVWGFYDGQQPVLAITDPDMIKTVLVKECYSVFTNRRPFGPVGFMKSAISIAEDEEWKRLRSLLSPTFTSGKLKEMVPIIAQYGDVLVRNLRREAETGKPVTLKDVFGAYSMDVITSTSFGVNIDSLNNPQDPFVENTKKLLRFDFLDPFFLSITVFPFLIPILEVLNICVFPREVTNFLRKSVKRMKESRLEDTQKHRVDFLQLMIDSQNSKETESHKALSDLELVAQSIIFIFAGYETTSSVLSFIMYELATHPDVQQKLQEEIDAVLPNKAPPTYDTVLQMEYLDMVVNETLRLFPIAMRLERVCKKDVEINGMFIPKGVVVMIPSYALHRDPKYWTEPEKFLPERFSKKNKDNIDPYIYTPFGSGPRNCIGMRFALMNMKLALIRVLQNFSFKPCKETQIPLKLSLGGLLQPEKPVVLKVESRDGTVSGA
Sequence of Voltage-gated inwardly rectifying potassium channel KCNH2 (Q12809 whole entry): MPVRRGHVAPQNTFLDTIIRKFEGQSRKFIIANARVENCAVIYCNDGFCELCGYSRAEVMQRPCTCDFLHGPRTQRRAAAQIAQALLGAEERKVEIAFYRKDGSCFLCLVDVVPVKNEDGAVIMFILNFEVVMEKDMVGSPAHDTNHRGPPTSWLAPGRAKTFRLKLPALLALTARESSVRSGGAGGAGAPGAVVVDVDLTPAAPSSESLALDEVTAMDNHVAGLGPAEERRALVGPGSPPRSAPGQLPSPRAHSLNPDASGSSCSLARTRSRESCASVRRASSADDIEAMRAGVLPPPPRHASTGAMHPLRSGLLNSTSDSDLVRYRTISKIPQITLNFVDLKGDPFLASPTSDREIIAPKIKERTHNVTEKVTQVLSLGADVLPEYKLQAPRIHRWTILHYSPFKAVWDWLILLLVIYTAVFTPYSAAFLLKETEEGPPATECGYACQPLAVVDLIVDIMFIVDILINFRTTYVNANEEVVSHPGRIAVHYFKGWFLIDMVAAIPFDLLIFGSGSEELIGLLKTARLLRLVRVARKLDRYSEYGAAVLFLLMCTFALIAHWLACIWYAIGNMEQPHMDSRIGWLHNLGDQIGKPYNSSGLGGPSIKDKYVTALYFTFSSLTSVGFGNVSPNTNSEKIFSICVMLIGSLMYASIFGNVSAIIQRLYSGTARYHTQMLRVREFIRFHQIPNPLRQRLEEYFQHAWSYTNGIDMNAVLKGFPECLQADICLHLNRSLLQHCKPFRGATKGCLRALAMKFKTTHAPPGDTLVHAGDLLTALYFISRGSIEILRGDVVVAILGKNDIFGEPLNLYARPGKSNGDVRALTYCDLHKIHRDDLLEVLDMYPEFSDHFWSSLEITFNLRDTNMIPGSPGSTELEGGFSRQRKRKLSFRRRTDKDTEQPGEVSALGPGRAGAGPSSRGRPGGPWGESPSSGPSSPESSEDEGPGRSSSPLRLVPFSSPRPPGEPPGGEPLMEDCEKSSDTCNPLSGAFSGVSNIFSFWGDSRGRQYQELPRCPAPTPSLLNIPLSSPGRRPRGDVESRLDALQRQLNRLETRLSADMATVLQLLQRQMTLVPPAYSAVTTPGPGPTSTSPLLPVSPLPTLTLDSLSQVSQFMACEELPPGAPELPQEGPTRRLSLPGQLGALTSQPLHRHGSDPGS
Sequence of Solute carrier family 22 member 6 (Q4U2R8 whole entry): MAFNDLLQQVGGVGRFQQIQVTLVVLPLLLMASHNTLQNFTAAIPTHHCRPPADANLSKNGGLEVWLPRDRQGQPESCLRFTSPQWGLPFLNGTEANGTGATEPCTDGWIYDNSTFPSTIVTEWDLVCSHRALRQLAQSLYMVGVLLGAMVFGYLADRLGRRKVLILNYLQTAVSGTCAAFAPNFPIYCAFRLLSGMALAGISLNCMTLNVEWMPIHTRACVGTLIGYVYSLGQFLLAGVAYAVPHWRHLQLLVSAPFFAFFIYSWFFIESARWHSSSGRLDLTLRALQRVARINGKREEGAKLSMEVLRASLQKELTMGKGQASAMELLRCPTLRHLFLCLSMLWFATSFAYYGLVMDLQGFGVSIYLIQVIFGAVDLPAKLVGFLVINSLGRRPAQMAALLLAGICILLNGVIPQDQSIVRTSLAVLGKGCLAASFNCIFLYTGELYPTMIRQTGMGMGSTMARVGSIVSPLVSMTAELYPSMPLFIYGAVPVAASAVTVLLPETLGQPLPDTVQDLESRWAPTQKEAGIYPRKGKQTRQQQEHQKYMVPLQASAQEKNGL
Sequence of UDP-glucuronosyltransferase 2B7 (P16662 whole entry): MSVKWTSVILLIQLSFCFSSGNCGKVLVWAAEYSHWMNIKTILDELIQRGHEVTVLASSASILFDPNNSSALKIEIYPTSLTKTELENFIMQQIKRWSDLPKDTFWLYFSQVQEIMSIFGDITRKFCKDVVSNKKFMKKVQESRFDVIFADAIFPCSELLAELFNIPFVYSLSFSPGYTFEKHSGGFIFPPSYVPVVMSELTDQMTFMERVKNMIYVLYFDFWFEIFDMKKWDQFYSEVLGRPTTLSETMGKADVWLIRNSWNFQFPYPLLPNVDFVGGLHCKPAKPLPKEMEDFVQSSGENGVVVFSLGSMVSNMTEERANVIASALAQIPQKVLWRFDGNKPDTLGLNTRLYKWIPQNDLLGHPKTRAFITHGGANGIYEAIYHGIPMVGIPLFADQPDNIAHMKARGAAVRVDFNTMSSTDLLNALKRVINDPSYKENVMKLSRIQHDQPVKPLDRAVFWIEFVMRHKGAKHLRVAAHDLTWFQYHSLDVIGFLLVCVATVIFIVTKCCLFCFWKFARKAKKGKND

COc1cc(C(=O)N2CCC3(CC2)CC(=O)c2nn(C(C)(C)C)cc2O3)cc(-c2ccc(C(=O)O)cc2)n1
bioavailability [1]: 27%
concentration at 6 h [2]: 38100 ng/mL

COc1cc(C(=O)N2CCC3(CC2)CC(=O)c2c(cnn2C(C)C)C3)cc(-c2ccc(C(=O)O)cc2)n1 [CLESACOSTAT]
inhibition in vivo at 300 mg/kg [3]: 33%
IC50 [4]: 39 µM
fraction unbound [5]: 0.006
solubility thermodynamic at 24 h [6]: 8 µM (≈ 4.02 µg/mL)
clearance [7]: 1.3 mL/min/kg
Activity [8]: Non-Toxic
AUC(0-t) [9]: 14000 ng·h/mL
Activity [10]: Toxic
inhibition (INH) [11]: Not Active
IC50 (Acetyl-CoA carboxylase 1 [12]): 0.0124 µM
inhibition in vivo at 300 mg/kg [13]: 82%
IC50 (Acetyl-CoA carboxylase 1 [14]): 0.00753 µM
Activity (CHO): Non-Toxic
Activity (Rattus norvegicus [15]): 30%
inhibition in vivo at 300 mg/kg [16]: 29%
dose excreted at 24 h [17]: < 2%
Kp at 6 h [18]: 78
IC50 [19]: > 20 µM
IC50 [20]: > 30 µM
CLH [21]: 24 µL/min/mg
Activity (Rattus norvegicus [22]): 30%
Activity (Cytochrome P450 3A4): Not Active
solubility thermodynamic at 24 h [23]: 36 µM (≈ 18.1 µg/mL)
